What all share (assay type): functional
Assay [1] deals with Mus musculus. As to the kind of experiment: Number of survivors on 60th day at dose 10 mg/kg/day in 10 mice implanted with P388 leukemia cell line; 0/10.
In assay [2] the test system is Mus musculus. As to the kind of experiment: Percent increase in life span at dose 7.5 mg/kg/day in 10 mice implanted with P388 leukemia cell line.
In assay [3] the test system is Mus musculus. As to the kind of experiment: Number of survivors on 60th day at dose 7.5 mg/kg/day in 10 mice implanted with P388 leukemia cell line; 0/10.
Assay [4] deals with Mus musculus. Nature of the assay: Percent increase in life span at dose 5 mg/kg/day in 10 mice implanted with P388 leukemia cell line. In short, it runs like this:
(§1)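 Female DBA2 mice inoculated iv on day 0 with 10^4 P388 cells; single iv treatment on day 1 with drug as sulfate salt in physiological saline. Survival followed; %ILS from all deaths and survivors as (T/C × 100) − 100, maximal MST 30 days; survivors counted on days 30 and 60. Most experiments confirmed three times.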

Assay [5] deals with Mus musculus. As to the kind of experiment: Number of survivors on 30th day at dose 5 mg/kg/day in 10 mice implanted with P388 leukemia cell line; 0/10.
The subject of assay [6] is Mus musculus. Nature of the assay: Number of survivors on 30th day at dose 7.5 mg/kg/day in 10 mice implanted with P388 leukemia cell line; 0/10.
Assay [7] relates to Mus musculus. As to the kind of experiment: Number of survivors on 30th day at dose 10 mg/kg/day in 10 mice implanted with P388 leukemia cell line; 0/10.
The test system of assay [8] is Mus musculus. Nature of the assay: Number of survivors on 60th day at dose 5 mg/kg/day in 10 mice implanted with P388 leukemia cell line; 0/10.
The subject of assay [9] is Mus musculus. Nature of the assay: Percent increase in life span at dose 10 mg/kg/day in 10 mice implanted with P388 leukemia cell line. In short, it runs like this: as §1
Assay [10] deals with Mus musculus. Nature of the assay: Percent increase in life span at dose 60 mg/kg/day in 10 mice implanted with P388 leukemia cell line. In short, it runs like this:
as §1

The subject of assay [11] is Mus musculus. Nature of the assay: Percent increase in life span at dose 40 mg/kg/day in 10 mice implanted with P388 leukemia cell line. In outline: as §1
In assay [12] the test system is Mus musculus. Nature of the assay: Number of survivors on 60th day at dose 80 mg/kg/day in 8 mice implanted with P388 leukemia cell line; 0/8.
Assay [13] has as its system Mus musculus. As to the kind of experiment: Number of survivors on 60th day at dose 60 mg/kg/day in 10 mice implanted with P388 leukemia cell line; 0/10. In short, it runs like this: as §1
The test system of assay [14] is Mus musculus. As to the kind of experiment: Number of survivors on 30th day at dose 60 mg/kg/day in 10 mice implanted with P388 leukemia cell line; 0/10.
For assay [15], the system named is Mus musculus. Nature of the assay: Percent increase in life span at dose 80 mg/kg/day in 10 mice implanted with P388 leukemia cell line. In outline: as §1
Assay [16] has as its system Mus musculus. As to the kind of experiment: Number of survivors on 30th day at dose 40 mg/kg/day in 10 mice implanted with P388 leukemia cell line; 0/10.
Assay [17] has as its system Mus musculus. Nature of the assay: Number of survivors on 30th day at dose 80 mg/kg/day in 8 mice implanted with P388 leukemia cell line; 0/8.
Assay [18] concerns Mus musculus. Nature of the assay: Number of survivors on 60th day at dose 40 mg/kg/day in 10 mice implanted with P388 leukemia cell line; 0/10.
The subject of assay [19] is Mus musculus. Nature of the assay: Number of survivors of DBA2 mice on 30th day after inoculation with L1210 leukemia cell line intravenously at a dose of 6 mg/kg/day; 0/10. The following applies: route intravenous.
In assay [20] the test system is Mus musculus. Nature of the assay: Percent increase in life span at dose 6 mg/kg/day in 10 mice implanted with P388 leukemia cell line. In short, it runs like this: as §1
Assay [21] concerns Mus musculus. Nature of the assay: Number of survivors on 30th day at dose 6 mg/kg/day in 10 mice implanted with P388 leukemia cell line.
For assay [22], the system named is Mus musculus. Nature of the assay: Number of survivors on 30th day at dose 5 mg/kg/day in 10 mice implanted with P388 leukemia cell line.
The subject of assay [23] is Mus musculus. As to the kind of experiment: Number of survivors on 60th day at dose 6 mg/kg/day in 10 mice implanted with P388 leukemia cell line.
Assay [24] relates to Mus musculus. As to the kind of experiment: Number of survivors on 60th day at dose 5 mg/kg/day in 10 mice implanted with P388 leukemia cell line.
In assay [25] the test system is Mus musculus. Nature of the assay: Percent increase in life span of DBA2 mice after inoculation with L1210 leukemia intravenously at a dose of 6 mg/kg per day. To be noted: route intravenous. In short, it runs like this: (§2)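 Female DBA2 mice inoculated iv on day 0 with 10^4 L1210 cells; drugs given iv as sulfate salts in physiological saline, mostly once on day 1. %ILS from all deaths and survivors as (T/C × 100) − 100; survivors scored on days 30 and 60.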

In assay [26] the test system is Mus musculus. Nature of the assay: Percent increase in life span at dose 9 mg/kg/day in 10 mice implanted with P388 leukemia cell line. In short, it runs like this: as §1
The test system of assay [27] is Mus musculus. Nature of the assay: Percent increase in life span at dose 3 mg/kg/day in 10 mice implanted with P388 leukemia cell line. In outline: as §1
Assay [28] concerns Mus musculus. Nature of the assay: Number of survivors on 30th day at dose 8 mg/kg/day in 10 mice implanted with P388 leukemia cell line.
The test system of assay [29] is Mus musculus. Nature of the assay: Number of survivors on 60th day at dose 8 mg/kg/day in 10 mice implanted with P388 leukemia cell line. In outline:
as §1

The subject of assay [30] is Mus musculus. As to the kind of experiment: Number of survivors on 30th day at dose 9 mg/kg/day in 10 mice implanted with P388 leukemia cell line.
Assay [31] relates to Mus musculus. Nature of the assay: Percent increase in life span at dose 7 mg/kg/day in 10 mice implanted with P388 leukemia cell line. In short, it runs like this: as §1
The subject of assay [32] is Mus musculus. Nature of the assay: Percent increase in life span of DBA2 mice after inoculation with L1210 leukemia intravenously at a dose of 7 mg/kg per day. The following applies: route intravenous. In short, it runs like this:
as §2

The test system of assay [33] is Mus musculus. As to the kind of experiment: Number of survivors on 60th day at dose 3 mg/kg/day in 10 mice implanted with P388 leukemia cell line.
Assay [34] relates to Mus musculus. As to the kind of experiment: Number of survivors on 60th day at dose 7 mg/kg/day in 10 mice implanted with P388 leukemia cell line. In short, it runs like this: as §1
In assay [35] the test system is Mus musculus. Nature of the assay: Number of survivors of DBA2 mice on 60th day after inoculation with L1210 leukemia cell line intravenously at a dose of 7 mg/kg/day; 0/10. The following applies: route intravenous.
For assay [36], the system named is Mus musculus. As to the kind of experiment: Number of survivors on 60th day at dose 9 mg/kg/day in 10 mice implanted with P388 leukemia cell line.
The subject of assay [37] is Mus musculus. As to the kind of experiment: Number of survivors of DBA2 mice on 60th day after inoculation with L1210 leukemia cell line intravenously at a dose of 6 mg/kg/day; 0/10. To be noted: route intravenous.
Assay [38] has as its system Mus musculus. As to the kind of experiment: Number of survivors on 30th day at dose 7 mg/kg/day in 10 mice implanted with P388 leukemia cell line.
The test system of assay [39] is Mus musculus. As to the kind of experiment: Number of survivors of DBA2 mice on 30th day after inoculation with L1210 leukemia cell line intravenously at a dose of 7 mg/kg/day; 0/10. The following applies: route intravenous.
In assay [40] the test system is Mus musculus. As to the kind of experiment: Number of survivors on 30th day at dose 3 mg/kg/day in 10 mice implanted with P388 leukemia cell line; 0/10.
Assay [41] relates to Mus musculus. Nature of the assay: Percent increase in life span at dose 8 mg/kg/day in 10 mice implanted with P388 leukemia cell line. In outline: as §1

Here are results for three compounds from ChEMBL document CHEMBL1122917, “Vinblastin-23-oyl amino acid derivatives: chemistry, physicochemical data, toxicity, and antitumor activities against P388 and L1210 leukemias” (J Med Chem, 1985).

Regarding `CCOC(=O)[C@H](CO)NC(=O)[C@@]1(O)[C@H](O)[C@]2(CC)C=CCN3CC[C@@]4(c5cc([C@@]6(C(=O)OC)C[C@H]7C[N@](CCc8c6[nH]c6ccccc86)C[C@](O)(CC)C7)c(OC)cc5N(C)[C@@]14C)[C@@H]32`, the Survivors with Mus musculus [1], with Mus musculus [3], with Mus musculus [5], in the assay with Mus musculus [6], with Mus musculus [7] and in the assay on Mus musculus [8] was 0 each time. Further, the ILS at 7.5 mg/kg/day with Mus musculus [2] worked out at 26%. The ILS at 5 mg/kg/day in the assay on Mus musculus [4] was 16%. The ILS at 10 mg/kg/day with Mus musculus [9] stood at 32%.
With `CCCCCCCCOC(=O)[C@H](CC(C)C)NC(=O)[C@@]1(O)[C@H](O)[C@]2(CC)C=CCN3CC[C@@]4(c5cc([C@@]6(C(=O)OC)C[C@H]7C[N@](CCc8c6[nH]c6ccccc86)C[C@](O)(CC)C7)c(OC)cc5N(C)[C@@]14C)[C@@H]32`, the ILS at 60 mg/kg/day with Mus musculus [10] was 7.8%. Moreover, in the assay on Mus musculus [11], the ILS at 40 mg/kg/day was -0.9%. In addition, the Survivors with Mus musculus [12], with Mus musculus [13], in the assay with Mus musculus [14], in the assay with Mus musculus [16], with Mus musculus [17] and in the assay with Mus musculus [18] was 0 throughout. In addition, the ILS at 80 mg/kg/day in the assay on Mus musculus [15] was 9.5%.
As to `CC[C@H](C)[C@H](NC(=O)[C@@]1(O)[C@H](O)[C@]2(CC)C=CCN3CC[C@@]4(c5cc([C@@]6(C(=O)OC)C[C@H]7C[N@](CCc8c6[nH]c6ccccc86)C[C@](O)(CC)C7)c(OC)cc5N(C)[C@@]14C)[C@@H]32)C(=O)OC`, the Survivors is 0 with Mus musculus [19]; 3 with Mus musculus [21]; 3 in the assay with Mus musculus [22]; 0 with Mus musculus [23]; 1 in the assay with Mus musculus [24]; 3 in the assay with Mus musculus [28]. Further, the Survivors with Mus musculus [29] was found to be 3; with Mus musculus [30], 4; in the assay with Mus musculus [33], 0; with Mus musculus [34], 2; with Mus musculus [35] it was 0; in the assay with Mus musculus [36], 4. The Survivors with Mus musculus [37] was 0; with Mus musculus [38], 5; with Mus musculus [39] it was 0; in the assay on Mus musculus [40], 0. Also, the figures for the ILS at 6 mg/kg/day in the assay on Mus musculus [20] and with Mus musculus [25] were 118% and 65.7%, respectively. For the same compound, the ILS at 9 mg/kg/day in the assay with Mus musculus [26] turned out to be 48.3%. The ILS at 3 mg/kg/day in the assay with Mus musculus [27] stood at 41.3%. In addition, the results for the ILS at 7 mg/kg/day in the assay on Mus musculus [31] and in the assay on Mus musculus [32] were 164% and 64%, respectively. In the assay with Mus musculus [4], the ILS at 5 mg/kg/day is 66.5%. Moreover, the ILS at 8 mg/kg/day in the assay on Mus musculus [41] came to 149%.
